Consider three compounds from paper PMC6655586 (Nature, 2019).

Test [1] concerns MEFs. Kind of test: Western blot for ATF4 in MEFs. It is filed as cell-based, mouse. As to conditions: 1 μM, 6 hours. For orientation: In western blotting, separated proteins are transferred to a membrane and probed.
Test [2] concerns HTS cells. Kind of test: Mitochondrial membrane potential. It is filed as cell-based, mouse. The conditions noted are these: 1 μM, 10 minutes. The essentials:
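HTS cells were exposed for 10 minutes to DMSO, test compound, FCCP, rotenone, antimycin A or oligomycin A, then mitochondrial membrane potential was quantified. Mean ± SD; n = 3 (FCCP, rotenone) or 4 (others).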

As to `C=C(C)[C@H]1Cc2c(ccc3c2O[C@@H]2COc4cc(OC)c(OC)cc4[C@@H]2C3=O)O1` [rotenone], in test [1], the ATF4 induction entry was “ATF4 induction”. For the same compound, in test [2], the “acute change of mitochondrial membrane potential” value (shortened to “acute change”) is given as “acute reduction of membrane potential”.

oligomycin A: the ATF4 induction entry in test [1] is on record as “ATF4 induction”. In test [2], the “acute change” value was “acute increase in mitochondrial membrane potential”.

`CCCCCC[C@H]1C(=O)O[C@H](C)[C@H](NC(=O)c2cccc(NC=O)c2O)C(=O)O[C@@H](C)[C@@H]1OC(=O)CC(C)C` [antimycin A]: in test [1], the ATF4 induction entry was “ATF4 induction”. Further, the “acute change” value in test [2] was “acute reduction of membrane potential”.
